Laboratory results published in ChEMBL document CHEMBL4373658, “Scaffold hybridization strategy towards potent hydroxamate-based inhibitors of Flaviviridae viruses and Trypanosoma species” (Medchemcomm, 2019).
Activity calls are given as the source filed them. The calls are words filed in the database; no cut-off is given here.

Experiments:
[1] = Selectivity index, ratio of CC50 for rat L6 cells to EC50 for Trypanosoma cruzi strain CL Brener epimastigotes; type: toxicity; settings: read-out: Ratio CC50/EC50
[2] = Selectivity index, ratio of CC50 for human Huh5.2 cells to EC50 for HCV genotype 1b Con1; type: toxicity; settings: read-out: Ratio CC50/EC50
In short: (§1)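 Viability read as intracellular ATP, not MTT: 10^4 Huh5-2 cells/well, after 24 h exposed to compounds 72 h at 37 °C, 5% CO2, lysed, luminescent ATP kit read, ATP normalized to protein. CC50 versus DMSO control via nonlinear regression of log concentration; mean ± SD of three independent experiments in triplicate. SI = CC50/EC50.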

Trypanosoma brucei = assay: Antitrypanosomal activity against Trypanosoma brucei 221 bloodstream form assessed as inhibition of growth incubated for 4 days by resazurin dye based fluorescence assay; type: functional, organism-based; settings: Trypanosoma brucei, 221, 96 h
[3] = Selectivity index, ratio of CC50 for human Huh5.2 cells to EC50 for HCV genotype 4a ED43; type: toxicity; settings: read-out: Ratio CC50/EC50; in short: as §1
Trypanosoma cruzi = assay: Antitrypanosomal activity against Trypanosoma cruzi strain CL Brener epimastigotes form assessed as inhibition of growth incubated for 4 days by resazurin dye based fluorescence assay; type: functional, organism-based; settings: 96 h
[4] = Selectivity index, ratio of CC50 for rat L6 cells to EC50 for Trypanosoma brucei 221 bloodstream form; type: toxicity; settings: read-out: Ratio CC50/EC50
In short: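 T. brucei strain 221 bloodstream forms in modified Iscove's medium diluted to 2.5 × 10⁴ mL⁻¹, eight-point concentration curves at 37 °C; resazurin added after 48 h, further 16 h incubation; fluorescence at excitation 545 nm, emission 590 nm. EC50 and EC90 from triplicate experiments. SI = L6 CC50/EC50.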

Hepatitis C virus [5] = assay: Antiviral activity against HCV genotype 4a ED43 infected in human HuH7.5 cells assessed as reduction in viral replication incubated for 3 days by luciferase reporter gene assay; type: functional, organism-based, Hepacivirus hominis; settings: subtype 4a ED43, Huh7.5, 72 h
In short: (§2)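 Stable subgenomic replicon cell lines (Huh5-2 HCV 1b Con1 firefly luciferase; Huh7.5-3a S52, Huh7.5-4a ED43; Huh7-D2 DENV2 16681 Renilla luciferase) seeded 1×10^4 cells/well, 24 h at 37 °C, then serial compound dilutions in complete DMEM without G418 for 3 days at 37 °C. Lysate F-Luc or R-Luc (12 μM coelenterazine, pH 7.4 buffer) normalized to Bradford protein, expressed as % of DMSO control. EC50 from nonlinear regression of log concentration.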

Hepatitis C virus [6] = assay: Antiviral activity against HCV genotype 1b Con1 infected in human HuH5.2 cells assessed as reduction in viral replication incubated for 3 days by luciferase reporter gene assay; type: functional, organism-based, Hepacivirus hominis; settings: subtype 1b Con1, Huh-5-2, 72 h; in short: as §2
[7] = Cytotoxicity against rat L6 cells assessed as reduction in cell viability incubated for 6 days by resazurin dye based fluorescence assay
In short: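 Rat skeletal myoblast L6 cells seeded in triplicate at 1 × 10⁴ mL⁻¹ in growth medium containing a range of compound concentrations, 6 days at 37 °C; resazurin added, 8 h further, fluorescence read. CC50 = concentration giving 50% growth inhibition; mean of triplicate experiments ± SEM.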

[8] = Cytotoxicity against human HuH5.2 cells assessed as reduction in cell viability incubated for 72 hrs by measuring intracellular ATP levels
dengue virus type 2 = assay: Antiviral activity against DENV 2 16681 infected in human HuH7 cells assessed as reduction in viral replication incubated for 3 days by luciferase reporter gene assay; type: functional, organism-based; settings: Dengue virus, 16681, Huh-7, 72 h; in short: as §2
[9] = Selectivity index, ratio of CC50 for human Huh5.2 cells to EC50 for HCV genotype 3a S52; type: toxicity; settings: read-out: Ratio CC50/EC50; in short: as §1
Hepatitis C virus [10] = assay: Antiviral activity against HCV genotype 3a S52 infected in human HuH7.5 cells assessed as reduction in viral replication incubated for 3 days by luciferase reporter gene assay; type: functional, organism-based, Hepacivirus hominis; settings: subtype 3a S52, Huh7.5, 72 h; in short: as §2
[11] = Selectivity index, ratio of CC50 for human Huh5.2 cells to EC50 for DENV2 16681; type: toxicity; settings: read-out: Ratio CC50/EC50
Nonstructural protein 5A = target: T1, Nonstructural protein 5A (Hepatitis C virus, UniProt Q5L478); assay: Inhibition of HCV genotype 1b NS5A; set-up: species or system Hepatitis C virus subtype 1b
T1 sequence (Q5L478 whole entry): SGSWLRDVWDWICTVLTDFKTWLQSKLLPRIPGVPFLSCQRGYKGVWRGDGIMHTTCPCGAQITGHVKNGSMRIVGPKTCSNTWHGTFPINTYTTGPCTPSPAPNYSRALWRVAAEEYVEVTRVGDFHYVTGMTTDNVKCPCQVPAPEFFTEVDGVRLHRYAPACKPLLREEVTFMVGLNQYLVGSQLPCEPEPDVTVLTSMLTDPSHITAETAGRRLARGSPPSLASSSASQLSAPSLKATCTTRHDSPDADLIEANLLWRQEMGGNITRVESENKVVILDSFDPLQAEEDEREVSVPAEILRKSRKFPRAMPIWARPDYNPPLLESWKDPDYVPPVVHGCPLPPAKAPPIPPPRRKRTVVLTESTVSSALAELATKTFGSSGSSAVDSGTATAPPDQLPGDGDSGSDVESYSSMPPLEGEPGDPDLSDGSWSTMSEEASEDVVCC

Hepatitis C virus [12] = assay: Antiviral activity against HCV genotype 4a ED43 infected in human HuH7.5 cells assessed as reduction in viral RNA at 0.01 to 10 uM incubated for 3 days by qRT-PCR analysis; type: functional, organism-based; settings: Hepacivirus hominis, subtype 4a ED43
In short: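 Huh7.5-4a replicon cells treated with serial dilutions or DMSO; (+) strand HCV RNA quantified by RT-qPCR, normalized to housekeeping gene YWHAZ mRNA, expressed as percentage of solvent-treated control.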

Hepatitis C virus [13] = assay: Antiviral activity against HCV genotype 4a ED43 infected in human HuH7.5 cells assessed as reduction in viral NS5A expression at 2 to 5 uM incubated for 3 days by immunofluorescence assay; type: functional, organism-based; settings: Hepacivirus hominis, subtype 4a ED43
In short: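 Huh7.5-4a replicon cells given serial compound dilutions or DMSO; HCV NS5A detected by indirect immunofluorescence, nuclei stained with propidium iodide as viability control, confocal imaging.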

[14] = target: RNA-directed RNA polymerase (Hepacivirus hominis, UniProt O39930); assay: Inhibition of HCV genotype 1b NS5B RNA dependent RNA polymerase; set-up: species or system Hepatitis C virus subtype 1b
Chain of RNA-directed RNA polymerase (O39930 whole entry): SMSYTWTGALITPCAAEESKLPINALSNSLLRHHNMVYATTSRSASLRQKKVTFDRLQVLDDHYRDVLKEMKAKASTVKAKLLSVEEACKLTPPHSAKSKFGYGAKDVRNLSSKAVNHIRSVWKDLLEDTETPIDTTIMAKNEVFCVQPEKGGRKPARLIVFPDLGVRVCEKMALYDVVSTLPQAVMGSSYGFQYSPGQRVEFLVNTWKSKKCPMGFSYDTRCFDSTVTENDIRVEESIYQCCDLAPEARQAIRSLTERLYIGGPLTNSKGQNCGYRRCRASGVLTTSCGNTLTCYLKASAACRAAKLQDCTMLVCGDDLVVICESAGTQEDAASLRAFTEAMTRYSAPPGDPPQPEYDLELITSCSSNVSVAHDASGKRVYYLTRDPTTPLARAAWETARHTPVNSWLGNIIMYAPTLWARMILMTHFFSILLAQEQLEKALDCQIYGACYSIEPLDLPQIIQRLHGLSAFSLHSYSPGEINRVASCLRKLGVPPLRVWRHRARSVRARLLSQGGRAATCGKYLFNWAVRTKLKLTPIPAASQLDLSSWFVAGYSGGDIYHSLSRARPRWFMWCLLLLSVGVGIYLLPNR

SMILES | selectivity ratio [1] | selectivity ratio [2] | EC50 (Trypanosoma brucei) | EC90 (Trypanosoma brucei) | selectivity ratio [3] | EC50 (Trypanosoma cruzi) | EC90 (Trypanosoma cruzi) | selectivity ratio [4] | EC50 (Hepatitis C virus [5]) | EC50 (Hepatitis C virus [6]) | CC50 at 144 h [7] | CC50 at 72 h [8] | EC50 (dengue virus type 2) | selectivity ratio [9] | EC50 (Hepatitis C virus [10]) | selectivity ratio [11] | EC50 (Nonstructural protein 5A) | Activity (Hepatitis C virus [12]) | Activity (Hepatitis C virus [13]) | EC50 [14]
O=C(CN1C(=O)N(Cc2ccccc2)C2(CCCc3ccccc32)C1=O)NO (stereo not given) | 3 | 28 | 0.05 µM | 0.077 µM | 127 | 0.96 µM | 1.71 µM | 63 | 0.07 µM | 0.32 µM | 3.17 µM | 8.9 µM | – | – | – | – | – | – | – | –
O=C(CN1C(=O)NC2(CCc3ccccc32)C1=O)NO (stereo not given) | – | > 68 | 0.44 µM | 0.8 µM | > 345 | > 30 µM | > 30 µM | 609 | 0.58 µM | 2.92 µM | 268 µM | > 200 µM | 96.3 µM | > 67 | 2.97 µM | > 2 | – | – | – | –
COC(=O)N[C@H](C(=O)N1CCC[C@H]1c1nc(-c2ccc(-c3ccc(-c4c[nH]c([C@@H]5CCCN5C(=O)[C@@H](NC(=O)OC)C(C)C)n4)cc3)cc2)c[nH]1)C(C)C [DACLATASVIR] | – | – | – | – | – | – | – | – | – | – | – | – | – | – | – | – | 2 pM | – | – | –
O=C(CN1C(=O)N(Cc2ccccc2)C2(CCc3ccccc32)C1=O)NO (stereo not given) | 4 | 34 | 0.101 µM | 0.192 µM | 54 | 1.7 µM | 3.01 µM | 62 | 0.14 µM | 0.22 µM | 6.27 µM | 7.53 µM | – | – | – | – | – | – | – | –
CN1C(=O)N(CC(=O)NO)C(=O)C12CCc1ccccc12 (stereo not given) | – | 19 | 1.22 µM | 1.93 µM | 128 | > 30 µM | – | 451 | 0.21 µM | 1.41 µM | 550 µM | 26.9 µM | – | – | – | – | – | – | – | –
O=C(CN1C(=O)NC2(CCCc3ccccc32)C1=O)NO (stereo not given) | – | > 142 | 0.71 µM | 1.27 µM | > 526 | > 30 µM | > 30 µM | 590 | 0.38 µM | 1.41 µM | 419 µM | > 200 µM | 61.5 µM | > 84 | 2.37 µM | > 3 | – | – | – | –
O=C(CN1C(=O)NC2(CCCCc3ccccc32)C1=O)NO (stereo not given) | – | 794 | 0.4 µM | 0.52 µM | 1980 | > 30 µM | – | 313 | 0.1 µM | 0.25 µM | 125 µM | 198 µM | 16.3 µM | 2480 | 0.08 µM | 12 | – | Active | Active | –
CC(C)OC(=O)[C@H](C)N[P@](=O)(OC[C@H]1O[C@@H](n2ccc(=O)[nH]c2=O)[C@](C)(F)[C@@H]1O)Oc1ccccc1 [SOFOSBUVIR] | – | – | – | – | – | – | – | – | – | – | – | – | – | – | – | – | – | – | – | 0.102 µM
O=C1Cn2c(cc3ccccc32)C(=O)N1O | – | > 1.6 | – | – | – | – | – | – | – | 126 µM | – | > 200 µM | – | – | – | – | – | – | – | –
CN1C(=O)N(CC(=O)NO)C(=O)C12CCCCc1ccccc12 (stereo not given) | 2 | 95 | 0.23 µM | 0.3 µM | 1020 | 10.6 µM | 15.3 µM | 71 | 0.11 µM | 1.18 µM | 16.4 µM | 112 µM | – | – | – | – | – | – | – | –
O=C(CN1C(=O)N(Cc2ccccc2)C2(CCCCc3ccccc32)C1=O)NO (stereo not given) | 16 | 5 | 0.013 µM | 0.018 µM | 45 | 0.495 µM | 0.94 µM | 604 | 0.12 µM | 1 µM | 7.85 µM | 5.45 µM | – | – | – | – | – | – | – | –
O=C1NC(=O)C2(CCc3ccccc32)N1 (stereo not given) | – | – | > 50 µM | – | – | > 500 µM | – | – | – | > 10 µM | > 500 µM | > 10 µM | – | – | – | – | – | – | – | –
CN1C(=O)N(CC(=O)NO)C(=O)C12CCCc1ccccc12 (stereo not given) | 1 | 99 | 1.91 µM | 4.69 µM | 682 | 27.6 µM | 42.1 µM | 15 | 0.21 µM | 1.45 µM | 28.2 µM | 143 µM | – | – | – | – | – | Active | – | –
COc1c(-c2ccc3cc(NS(C)(=O)=O)ccc3c2)cc(-n2ccc(=O)[nH]c2=O)cc1C(C)(C)C [DASABUVIR] | – | – | – | – | – | – | – | – | – | – | – | – | – | – | – | – | – | – | – | 0.0018 µM
O=C(CN1C(=O)CNC2(CCCCCC2)C1=O)NO | – | – | 1.87 µM | 2.53 µM | – | – | – | – | – | – | – | – | – | – | – | – | – | – | – | –
